Assay results: ChEMBL document CHEMBL5712087, “Targeting bromodomain-containing protein 4 (BRD4) inhibits MYC expression in colorectal cancer cells” (Neoplasia, 2019)
Activity calls are given as the source filed them.

Tests used:
[1] = tested on: COLO 320; assay: Inhibition of colony formation in human COLO 320 cells at 500 to 1000 nM by crystal violet staining analysis; assay type: functional, cell-based; conditions: dose 500-1000 nM
Method in brief: (§1)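 Exponentially growing cells (1-2x10^3) plated in six-well plates; after 48 h treated with indicated concentrations for 3–5 days, then methanol-fixed and crystal violet stained. Cell lines maintained at 37 °C, 5% CO2 in serum-supplemented medium, STR-validated, mycoplasma-tested, <15 passages.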

[2] = tested on: DLD-1; assay: Inhibition of colony formation in human DLD-1 cells at 500 to 1000 nM by crystal violet staining analysis; assay type: functional, cell-based; conditions: dose 500-1000 nM; method in brief: as §1
[3] = tested on: HCT-116; assay: Inhibition of colony formation in human HCT116 p53+/+ cells at 500 to 1000 nM by crystal violet staining analysis; assay type: functional, cell-based; conditions: dose 500-1000 nM; method in brief: as §1
[4] = tested on: HCT-116; assay: Inhibition of colony formation in human HCT116 p53-/- cells at 500 to 1000 nM by crystal violet staining analysis; assay type: functional, cell-based; conditions: dose 500-1000 nM; method in brief: as §1
[5] = tested on: HT-29; assay: Inhibition of colony formation in human HT-29 cells at 500 to 1000 nM by crystal violet staining analysis; assay type: functional, cell-based; conditions: dose 500-1000 nM; method in brief: as §1
[6] = tested on: LS174T; assay: Inhibition of colony formation in human LS174T cells at 500 to 1000 nM by crystal violet staining analysis; assay type: functional, cell-based; conditions: dose 500-1000 nM; method in brief: as §1
[7] = tested on: SW480; assay: Inhibition of colony formation in human SW480 cells at 500 to 1000 nM by crystal violet staining analysis; assay type: functional, cell-based; conditions: dose 500-1000 nM; method in brief: as §1
[8] = molecular target: Bromodomain-containing protein 4 (Homo sapiens) (UniProt O60885); conditions: SW480, dose 500-1000 nM, time 24.0 hrs
[9] = molecular target: Bromodomain-containing protein 4 (Homo sapiens) (UniProt O60885); conditions: LS174T, dose 500-1000 nM, time 24.0 hrs
[10] = molecular target: Bromodomain-containing protein 4 (Homo sapiens) (UniProt O60885); conditions: HT-29, dose 500-1000 nM, time 24.0 hrs
[11] = molecular target: Bromodomain-containing protein 4 (Homo sapiens) (UniProt O60885); conditions: HCT-116, dose 500-1000 nM, time 24.0 hrs
[12] = molecular target: Bromodomain-containing protein 4 (Homo sapiens) (UniProt O60885); conditions: HCT-116, dose 500-1000 nM, time 24.0 hrs; remark: listed apart in the source
[13] = molecular target: Bromodomain-containing protein 4 (Homo sapiens) (UniProt O60885); conditions: DLD-1, dose 500-1000 nM, time 24.0 hrs
[14] = molecular target: Bromodomain-containing protein 4 (Homo sapiens) (UniProt O60885); conditions: COLO 320, dose 500-1000 nM, time 24.0 hrs
[15] = molecular target: Bromodomain-containing protein 4 (Homo sapiens) (UniProt O60885); conditions: LS174T, dose 500-1000 nM, time 24.0 hrs; remark: listed apart in the source
[16] = molecular target: Bromodomain-containing protein 4 (Homo sapiens) (UniProt O60885); conditions: LS174T, dose 500-1000 nM, time 24.0 hrs; remark: listed apart in the source

Measured: inhibition

Cc1sc2c(c1C)C(c1ccc(Cl)cc1)=N[C@@H](CC(=O)OC(C)(C)C)c1nnc(C)n1-2
active: [1] | [2] | [3] | [4] | [5] | [6] | [7] | [8] | [9] | [10] | [11] | [12] | [13] | [14] | [15] | [16]
